Activity, Efficacy and EC50 data for 13 compounds are collected here from ChEMBL document CHEMBL2434839, “Isoxazole derivatives as potent transient receptor potential melastatin type 8 (TRPM8) agonists” (Eur J Med Chem, 2013).

The test system of experiment [1] is Mus musculus. The experiment can be described thus: Potentiation of acetone-induced cold allodynic response in Swiss CD-1 mouse chronic constriction injury model applied topically 20 mins prior to acetone-challenge measured for 14 to 16 mins post acetone-challenge. The format is functional, organism-based. An outline of the steps:
(§1)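 Male Swiss CD1 mice (30–35 g) with sciatic nerve chronic constriction injury under xylazine/ketamine i.p. Day 14: 50 µl of compound at 20% w/v in absolute ethanol applied topically to the operated paw (vehicle: ethanol). After 20 min, acetone applied. Brisk paw withdrawals counted in three 2-min windows about 5 min apart, as totals and per phase. n = 6 per group.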

For experiment [2], the system named is F11. In words: Agonist activity at TRPM8 in differentiated rat/mouse F11 cells assessed as increase in intracellular Ca2+ level at 0.001 to 30 uM by Fura-2-AM based fluorescence assay relative to menthol. The format is cell-based. An outline of the steps:
(§2)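 Differentiated F11 cells (≥72 h in 2% FBS plus retinoic acid) in Normal Krebs, pH 7.4, room temperature. Compounds perfused over the stated ranges. Fura-2 340/380 nm ratio read every 3 s after background correction. Peak F/F0 normalized to the maximal menthol response for efficacy. For potency, F/F0 was normalized to each compound's own maximum and fitted to y = max/(1 + […])^n.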

In experiment [3] the test system is Mus musculus. The experiment can be described thus: Potentiation of acetone-induced cold allodynic response in Swiss CD-1 mouse chronic constriction injury model applied topically 20 mins prior to acetone-challenge measured for 7 to 9 mins post acetone-challenge. It counts as functional, organism-based. An outline of the steps: as §1
Experiment [4] relates to Mus musculus. The experiment can be described thus: Potentiation of acetone-induced cold allodynic response in Swiss CD-1 mouse chronic constriction injury model applied topically 20 mins prior to acetone-challenge. The format is functional, organism-based. An outline of the steps: as §1
For experiment [5], the system named is Mus musculus. The experiment can be described thus: Potentiation of acetone-induced cold allodynic response in Swiss CD-1 mouse chronic constriction injury model applied topically 20 mins prior to acetone-challenge measured up to 2 mins post acetone-challenge. It counts as functional, organism-based. An outline of the steps: as §1
The subject of experiment [6] is F11. The experiment can be described thus: (§3) Agonist activity at TRPM8 in differentiated rat/mouse F11 cells assessed as increase in intracellular Ca2+ level by Fura-2-AM based fluorescence assay. It counts as cell-based. An outline of the steps: (§4)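 In differentiated F11 cells, L-menthol was perfused for 20 s at 1–300 µM in Normal Krebs, pH 7.4, room temperature. Fura-2 340/380 ratio was imaged every 3 s as F/F0. EC50 came from a fit to y = max/(1 + x/EC50)^n. Mean ± SEM of 23–28 determinations over at least 3 sessions.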

Experiment [7] is described as follows: as §3. The format is cell-based. An outline of the steps:
as §4

The test system of experiment [8] is F11. In words: Agonist activity at TRPM8 in differentiated rat/mouse F11 cells assessed as increase in intracellular Ca2+ level at 0.1 to 300 uM by Fura-2-AM based fluorescence assay relative to menthol. The format is cell-based. The essentials:
as §2

The subject of experiment [9] is F11. The experiment can be described thus: Agonist activity at TRPM8 in differentiated rat/mouse F11 cells assessed as increase in intracellular Ca2+ level at 1 to 100 uM by Fura-2-AM based fluorescence assay relative to menthol. The format is cell-based. An outline of the steps: as §2
Experiment [10] has as its system F11. In words: Agonist activity at TRPM8 in differentiated rat/mouse F11 cells assessed as increase in intracellular Ca2+ level at 0.3 to 100 uM by Fura-2-AM based fluorescence assay relative to menthol. It counts as cell-based. An outline of the steps:
as §2

The subject of experiment [11] is F11. In words: Agonist activity at TRPM8 in differentiated rat/mouse F11 cells assessed as increase in intracellular Ca2+ level at 10 to 1000 uM by Fura-2-AM based fluorescence assay relative to menthol. The format is cell-based. The essentials: as §2
Experiment [12] relates to F11. The experiment can be described thus: Agonist activity at TRPM8 in differentiated rat/mouse F11 cells assessed as increase in intracellular Ca2+ level at 0.01 to 100 uM by Fura-2-AM based fluorescence assay relative to menthol. The format is cell-based. An outline of the steps: as §2
For experiment [13], the system named is F11. In words: Agonist activity at TRPM8 in differentiated rat/mouse F11 cells assessed as increase in intracellular Ca2+ level at 0.01 to 30 uM by Fura-2-AM based fluorescence assay relative to menthol. It counts as cell-based. The essentials: as §2
Experiment [14] deals with F11. The experiment can be described thus: Agonist activity at TRPM8 in differentiated rat/mouse F11 cells assessed as increase in intracellular Ca2+ level at 1 to 300 uM measured after 1 to 15 seconds by Fura-2-AM based fluorescence assay. The format is cell-based. The essentials: as §4
Experiment [15] concerns F11. In words: Agonist activity at TRPM8 in differentiated rat/mouse F11 cells at 100 uM treated in Ca2+-free solution by Fura-2-AM based fluorescence assay. It counts as cell-based. An outline of the steps: (§5)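 Fura-2 ratiometric Ca2+ imaging in F11 cells differentiated ≥72 h in medium with 2% FBS and retinoic acid, on poly-L-lysine coverslips, at room temperature in Normal Krebs (mM: NaCl 160, KCl 5.5, CaCl2 1.5, MgSO4 1.2, HEPES 10, glucose 10, pH 7.4). Menthol 100 µM perfused alone, with BCTC co-perfusion, or in Ca2+-free solution plus 1 mM EDTA. Peak F/F0 quantified.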

Experiment [16] concerns F11. The experiment can be described thus: (§6) Agonist activity at TRPM8 in differentiated rat/mouse F11 cells assessed as increase in intracellular Ca2+ level measured after 20 seconds by Fura-2-AM based fluorescence assay. The format is cell-based. An outline of the steps:
as §4

Experiment [17] in a line: as §6. It counts as cell-based. An outline of the steps:
as §4

The subject of experiment [18] is F11. The experiment can be described thus: Agonist activity at TRPM8 in differentiated rat/mouse F11 cells assessed as effect on intracellular Ca2+ level at 100 uM by Fura-2-AM based fluorescence assay in presence of TRPM8 antagonist BCTC. The format is cell-based. An outline of the steps:
as §5

In experiment [19] the test system is F11. The experiment can be described thus: Agonist activity at TRPM8 in differentiated rat/mouse F11 cells assessed as increase in intracellular Ca2+ level at 1 to 500 uM by Fura-2-AM based fluorescence assay relative to menthol. The format is cell-based. An outline of the steps: as §2

SMILES strings stand for the structures. Active and inactive are the calls of the source. No cut-off for these calls is given here.

The EC50 is the concentration that produces a half-maximal response. Consider `Cc1cc(NC(C)C)no1`, for which the result in experiment [1] and in [3] was inactive. Also, in experiment [2], the Efficacy was 53%. Also, the Activity result in experiment [4] (TDE = time-dependent effect) was “tde”; in experiment [6], “Dose-dependent effect”. The result in [5] was Active. Besides, in [7], the concentration for a half-maximal effect (EC50) was 0.1 µM.

Take `Cc1cc(NCc2ccccc2[N+](=O)[O-])no1`: in experiment [8], the Efficacy turned out to be 66%. Moreover, the Activity result in experiment [6] was “Dose-dependent effect”. Further, the EC50 in experiment [7] worked out at 12 µM.

Turning to `CC(C)CNc1ccon1`, in experiment [9], the Efficacy was 72%. Moreover, in experiment [6], the Activity result was “Dose-dependent effect”. The half-maximal effective concentration (EC50) in [7] stood at 13.2 µM.

With `Cc1cc(NCC2CCCCC2)no1`, the Efficacy in [10] amounted to 64%. In addition, the Activity entry in experiment [6] is “Dose-dependent effect”. In addition, in experiment [7], the EC50 was determined as 13.9 µM.

Consider `CCCCNc1cc(C)no1`, for which the Efficacy in experiment [11] came out at 32%. Moreover, the Activity entry in experiment [6] is “Dose-dependent effect”. Moreover, in experiment [7], the EC50 was determined as 100 µM.

Regarding `CCCCNc1ccon1`, the Efficacy in [9] was 69%. Further, the Activity result in experiment [6] is “Dose-dependent effect”. The concentration giving a half-maximal response (EC50) in [7] turned out to be 17.3 µM.

Regarding `Cc1cc(NCCC(C)C)no1`, the outcome in [1] and in experiment [3] was inactive. Also, the Activity entry is “tde” in experiment [4] (TDE = time-dependent effect) and “Dose-dependent effect” in [6]. Also, the outcome in experiment [5] was Active. Also, in experiment [7], the EC50 came to 0.5 µM. Moreover, in [12], the Efficacy came out at 66%.

Take `Cc1cc(NCC(C)C)no1`: the result in experiment [1] and in experiment [3] was inactive. In addition, the Efficacy in experiment [13] is 58%. Also, the Activity result in [4] (TDE = time-dependent effect) was “tde”; in experiment [6], “Dose-dependent effect”. Also, the result in experiment [5] was Active. Also, the EC50 in experiment [7] came to 0.16 µM.

`Cc1cc(NCc2ccccc2)no1`: the result in experiment [1], in experiment [3], in experiment [4] and in experiment [5] was inactive. The Efficacy in [11] was 82%. Further, the Activity result in experiment [6] was “Dose-dependent effect”. Further, the EC50 in [7] worked out at 400 µM.

`CCCCNc1cc(C)on1`: the outcome in experiment [1], in experiment [3] and in experiment [4] was inactive. Moreover, the outcome in experiment [5] was Active. Besides, the Activity entry in experiment [6] is “Dose-dependent effect”. Further, the EC50 in [7] came out at 3.6 µM. In experiment [12], the Efficacy was determined as 89%.

On to `Cc1cc(NCc2ccc([N+](=O)[O-])cc2)no1`, for which, in experiment [8], the Efficacy was found to be 74%. In addition, the Activity result in experiment [6] is “Dose-dependent effect”. The EC50 in experiment [7] amounted to 18.9 µM.

Turning to `CC(C)[C@@H]1CC[C@@H](C)C[C@H]1O` [LEVOMENTHOL], the outcome in [14] and in [3] was Active. The result in experiment [1], in experiment [15], in experiment [5] and in experiment [18] was inactive. Moreover, the Activity entry in [16] was “Dose-dependent effect”. Besides, the EC50 in [17] was found to be 23.4 µM.

For the compound `Cc1cc(NCC(C)C)on1`, the Efficacy in experiment [19] is 36%. In experiment [6], the Activity entry was “Dose-dependent effect”. The half-maximal effective concentration (EC50) in [7] amounted to 48.4 µM.
